How the values were obtained:
[1] = molecular target: Bromodomain adjacent to zinc finger domain protein 2A (Homo sapiens, UniProt Q9UIF9); test: Binding affinity to human BAZ2A (M1792 to L1905 residues) expressed in bacterial expression system by BROMOScan assay
[2] = molecular target: SWI/SNF-related matrix-associated actin-dependent regulator of chromatin subfamily A member 2 (Homo sapiens, UniProt P51531); test: Binding affinity to human SMARCA2 (S1377 to Q1486 residues) expressed in bacterial expression system by BROMOScan assay
CREB-binding protein = CREB-binding protein (Homo sapiens, UniProt Q92793); test: Binding affinity to human CREBBP (R1081 to G1197 residues) expressed in bacterial expression system by BROMOscan assay
[3] = molecular target: ATPase family AAA domain-containing protein 2 (Homo sapiens, UniProt Q6PL18); test: Binding affinity to human ATAD2A (Q981 to R1108 residues) expressed in bacterial expression system by BROMOScan assay
MDA-MB-231 [4] = test: Growth inhibition of human MDA-MB-231 cells after 4 days by WST-8 assay; type: functional, cell-based; details: MDA-MB-231, 96 h
How it was run: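 Cells used within 3 months of thaw. Breast cancer cells seeded at 3000 cells/well, then serially diluted compound added, cultured 4 days. Growth read by WST-8 (10% v/v final, 1−3 h, 450 nm). Readings normalized to DMSO-treated cells. IC50 by nonlinear regression.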

Mus musculus = test: Toxicity in SCID mouse xenografted with human MDA-MB-231 cells assessed as change in body weight at 10 to 50 mg/kg administered via oral gavage measured 2 to 3 times per week during compound dosing and measured weekly post treatment; type: organism-based; details: in vivo
How it was run: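 Xenografts raised by subcutaneous dorsal injection of 5 × 10⁶ cells in 50% Matrigel into SCID mice, one tumor per mouse. Mice randomized to treatment or vehicle groups at about 100 mm3 tumor volume. Compounds given by oral gavage at the indicated dose-schedules, with percentage body-weight change tracked alongside tumor volume (L × W²/2).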

[5] = AUC in Balb/c mouse at 5 mg/kg, iv by LC-MS/MS analysis; type: ADME, organism-based; details: in vivo
How it was run: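 Balb/c mice dosed iv at 5.0 mg/kg or po at 25 mg/kg, compound in vehicle of 20% (v/v) PCP and 70% (v/v) PBS. Serial blood samples taken at 0, 5, 15, 30 min and 1, 2, 4, 6, 8, 24 h. Plasma obtained by centrifugation and stored at −80 °C. Analysis by LC-MS/MS, positive-ion MRM. Parameters from noncompartmental analysis.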

[6] = Plasma concentration in SCID mouse xenografted with human MDA-MB-231 cells at 50 mg/kg administered via oral gavage measured after 1 hr; type: ADME, organism-based
How it was run: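 Limited PK in SCID mice bearing MDA-MB-231 tumors, 50 mg/kg given by oral gavage. Plasma and tumor tissue drug levels measured at two time points per compound. Values are the mean of two mice/tumors per time point.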

Peregrin = Peregrin (Homo sapiens, UniProt P55201); test: Binding affinity to human BRPF1 (E627 to G740 residues) expressed in bacterial expression system by BROMOScan assay
Homo sapiens [7] = species: Homo sapiens; test: Selectivity index, ratio of Kd for human CECR2 (P423 to D543 residues) to Kd for human BRD3 bromodomain 1 (P24 to E144 residues)
[8] = molecular target: Bromodomain-containing protein 8 (Homo sapiens, UniProt Q9H0E9); test: Inhibition of BRD8 bromodomain 1 (unknown origin) by BROMOScan assay
MDA-MB-231 [9] = test: Antitumor activity against human MDA-MB-231 cells xenografted in SCID mouse assessed as tumor growth inhibition at 25 mg/kg administered via oral gavage measured on day 44; type: functional; details: MDA-MB-231, po, 1056 h, read-out: TGI
How it was run: (§1)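 SCID mice were implanted subcutaneously on the dorsal side with 5 × 10⁶ MDA-MB-231 or RS4;11 cells in 50% Matrigel, one tumor per mouse. At ca. 100 mm3, mice were randomized to treatment or vehicle groups and dosed by oral gavage. Tumor volume = L × W²/2. Body weight change tracked. p values by two-tailed unpaired t-test.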

RS4-11 = test: Antitumor activity against human RS4:11 cells xenografted in SCID mouse assessed as tumor growth inhibition at 25 mg/kg administered via oral gavage measured on day 35; type: functional; details: RS4-11, po, 840 h, read-out: TGI; how it was run: as §1
[10] = molecular target: T1, Bromodomain-containing protein 4 (Homo sapiens, UniProt O60885); test: Inhibition of FAM-labeled ZBA248 binding to recombinant human BRD4 bromodomain 1 (44 to 168 residues) expressed in Rosetta2 Escherichia coli DE3 cells after 30 mins by fluorescence polarization assay
How it was run: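 Recombinant human BRD4 BD1 (residues 44−168) in a fluorescence polarization competitive binding assay, run as described in earlier work.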

Protein polybromo-1 = Protein polybromo-1 (Homo sapiens, UniProt Q86U86); test: Binding affinity to human PBRM1 bromodomain 5 (S645 to D766 residues) expressed in bacterial expression system by BROMOScan assay
[11] = molecular target: SWI/SNF-related matrix-associated actin-dependent regulator of chromatin subfamily A member 4 (Homo sapiens, UniProt P51532); test: Binding affinity to human SMARCA4 (A1448 to S1575 residues) expressed in bacterial expression system by BROMOScan assay
[12] = molecular target: Nucleosome-remodeling factor subunit BPTF (Homo sapiens, UniProt Q12830); test: Binding affinity to human FALZ (S2791 to H2911 residues) expressed in bacterial expression system by BROMOScan assay
[13] = molecular target: ATPase family AAA domain-containing protein 2B (Homo sapiens, UniProt Q9ULI0); test: Binding affinity to human ATAD2B (Q955 to R1082 residues) expressed in bacterial expression system by BROMOScan assay
Chain of ATPase family AAA domain-containing protein 2B (Q9ULI0 whole entry, the tested form may be a part): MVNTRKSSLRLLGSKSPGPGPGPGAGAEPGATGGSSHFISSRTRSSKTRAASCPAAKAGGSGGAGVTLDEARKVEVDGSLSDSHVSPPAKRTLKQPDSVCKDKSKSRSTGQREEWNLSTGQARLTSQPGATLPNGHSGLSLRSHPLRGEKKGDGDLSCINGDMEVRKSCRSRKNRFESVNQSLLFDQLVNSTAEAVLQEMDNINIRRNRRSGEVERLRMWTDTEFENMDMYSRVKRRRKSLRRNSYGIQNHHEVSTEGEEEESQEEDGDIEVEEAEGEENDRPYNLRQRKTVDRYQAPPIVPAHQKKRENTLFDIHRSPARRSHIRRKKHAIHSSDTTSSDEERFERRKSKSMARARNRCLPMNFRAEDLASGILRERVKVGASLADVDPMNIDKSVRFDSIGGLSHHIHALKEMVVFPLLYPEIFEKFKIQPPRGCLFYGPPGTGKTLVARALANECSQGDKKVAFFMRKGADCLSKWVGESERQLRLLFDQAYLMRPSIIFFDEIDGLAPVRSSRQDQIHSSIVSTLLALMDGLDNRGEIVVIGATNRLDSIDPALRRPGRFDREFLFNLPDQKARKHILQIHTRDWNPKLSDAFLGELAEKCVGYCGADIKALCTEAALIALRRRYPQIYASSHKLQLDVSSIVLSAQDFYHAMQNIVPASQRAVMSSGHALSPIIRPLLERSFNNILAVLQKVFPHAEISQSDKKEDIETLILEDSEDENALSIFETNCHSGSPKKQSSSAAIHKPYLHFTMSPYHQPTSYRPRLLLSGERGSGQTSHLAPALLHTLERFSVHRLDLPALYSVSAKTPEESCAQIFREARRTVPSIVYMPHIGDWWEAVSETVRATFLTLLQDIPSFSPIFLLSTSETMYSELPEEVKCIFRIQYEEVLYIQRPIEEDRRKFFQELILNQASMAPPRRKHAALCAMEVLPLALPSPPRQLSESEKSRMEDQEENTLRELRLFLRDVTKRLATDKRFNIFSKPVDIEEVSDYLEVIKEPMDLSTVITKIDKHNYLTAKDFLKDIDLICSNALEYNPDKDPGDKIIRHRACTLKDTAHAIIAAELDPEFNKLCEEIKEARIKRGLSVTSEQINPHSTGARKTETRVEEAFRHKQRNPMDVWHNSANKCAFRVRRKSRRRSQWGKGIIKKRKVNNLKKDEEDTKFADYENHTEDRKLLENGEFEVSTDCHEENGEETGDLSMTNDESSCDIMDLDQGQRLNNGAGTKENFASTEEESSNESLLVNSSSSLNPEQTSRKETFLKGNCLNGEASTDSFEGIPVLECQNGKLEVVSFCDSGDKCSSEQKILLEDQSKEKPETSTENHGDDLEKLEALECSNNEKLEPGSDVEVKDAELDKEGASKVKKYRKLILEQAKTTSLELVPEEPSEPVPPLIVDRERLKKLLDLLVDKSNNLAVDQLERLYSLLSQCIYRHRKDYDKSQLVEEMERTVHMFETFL

[14] = molecular target: T1, Bromodomain-containing protein 4; test: Binding affinity to human BRD4 bromodomain 1 (N44 to E168 residues) expressed in bacterial expression system by BROMOscan assay
MDA-MB-231 [15] = test: Antitumor activity against human MDA-MB-231 cells xenografted in SCID mouse assessed as tumor growth inhibition at 50 mg/kg administered via oral gavage measured on day 44; type: functional; details: MDA-MB-231, po, 1056 h, read-out: TGI
How it was run: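 Each SCID mouse received a single dorsal subcutaneous tumor of 5 × 10⁶ RS4;11 or MDA-MB-231 cells in 50% Matrigel. At about 100 mm3, mice were randomised to treatment or vehicle control groups. Dosing was by oral gavage at the stated schedules. Tumor volume was L × W²/2, and body weight was tracked. TGI versus vehicle at end of treatment was tested by unpaired two-tailed t-test.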

[16] = molecular target: Bromodomain-containing protein 2 (Homo sapiens, UniProt P25440); test: Binding affinity to human BRD2 bromodomain 1 (K71 to N194 residues) expressed in bacterial expression system by BROMOscan assay
Chain of Bromodomain-containing protein 2 (P25440 whole entry, the tested form may be a part): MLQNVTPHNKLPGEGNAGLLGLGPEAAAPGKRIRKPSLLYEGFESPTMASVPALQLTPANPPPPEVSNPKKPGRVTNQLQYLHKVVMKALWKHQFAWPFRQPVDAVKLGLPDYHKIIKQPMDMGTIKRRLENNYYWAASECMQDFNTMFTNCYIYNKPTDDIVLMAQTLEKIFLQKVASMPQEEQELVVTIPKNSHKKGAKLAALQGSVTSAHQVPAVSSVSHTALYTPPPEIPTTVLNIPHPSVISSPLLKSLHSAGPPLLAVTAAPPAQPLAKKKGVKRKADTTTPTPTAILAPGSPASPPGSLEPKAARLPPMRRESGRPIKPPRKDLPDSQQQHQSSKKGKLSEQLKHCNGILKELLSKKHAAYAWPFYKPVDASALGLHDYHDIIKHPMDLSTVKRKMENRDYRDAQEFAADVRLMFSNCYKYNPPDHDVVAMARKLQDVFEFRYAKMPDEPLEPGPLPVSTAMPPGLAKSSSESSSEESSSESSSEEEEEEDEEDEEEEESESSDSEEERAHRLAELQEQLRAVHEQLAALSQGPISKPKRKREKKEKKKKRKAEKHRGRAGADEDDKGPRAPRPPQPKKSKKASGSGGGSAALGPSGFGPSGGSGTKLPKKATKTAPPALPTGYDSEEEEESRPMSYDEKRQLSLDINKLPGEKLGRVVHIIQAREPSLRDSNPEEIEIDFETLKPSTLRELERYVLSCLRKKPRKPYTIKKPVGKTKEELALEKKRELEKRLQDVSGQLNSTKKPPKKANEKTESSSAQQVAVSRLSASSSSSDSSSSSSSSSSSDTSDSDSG

Homo sapiens [17] = species: Homo sapiens; test: Selectivity index, ratio of Kd for human CECR2 (P423 to D543 residues) to Kd for human BRDT bromodomain 2 (K250 to E382 residues)

Chain of Bromodomain adjacent to zinc finger domain protein 2A (Q9UIF9 whole entry, the tested form may be a part): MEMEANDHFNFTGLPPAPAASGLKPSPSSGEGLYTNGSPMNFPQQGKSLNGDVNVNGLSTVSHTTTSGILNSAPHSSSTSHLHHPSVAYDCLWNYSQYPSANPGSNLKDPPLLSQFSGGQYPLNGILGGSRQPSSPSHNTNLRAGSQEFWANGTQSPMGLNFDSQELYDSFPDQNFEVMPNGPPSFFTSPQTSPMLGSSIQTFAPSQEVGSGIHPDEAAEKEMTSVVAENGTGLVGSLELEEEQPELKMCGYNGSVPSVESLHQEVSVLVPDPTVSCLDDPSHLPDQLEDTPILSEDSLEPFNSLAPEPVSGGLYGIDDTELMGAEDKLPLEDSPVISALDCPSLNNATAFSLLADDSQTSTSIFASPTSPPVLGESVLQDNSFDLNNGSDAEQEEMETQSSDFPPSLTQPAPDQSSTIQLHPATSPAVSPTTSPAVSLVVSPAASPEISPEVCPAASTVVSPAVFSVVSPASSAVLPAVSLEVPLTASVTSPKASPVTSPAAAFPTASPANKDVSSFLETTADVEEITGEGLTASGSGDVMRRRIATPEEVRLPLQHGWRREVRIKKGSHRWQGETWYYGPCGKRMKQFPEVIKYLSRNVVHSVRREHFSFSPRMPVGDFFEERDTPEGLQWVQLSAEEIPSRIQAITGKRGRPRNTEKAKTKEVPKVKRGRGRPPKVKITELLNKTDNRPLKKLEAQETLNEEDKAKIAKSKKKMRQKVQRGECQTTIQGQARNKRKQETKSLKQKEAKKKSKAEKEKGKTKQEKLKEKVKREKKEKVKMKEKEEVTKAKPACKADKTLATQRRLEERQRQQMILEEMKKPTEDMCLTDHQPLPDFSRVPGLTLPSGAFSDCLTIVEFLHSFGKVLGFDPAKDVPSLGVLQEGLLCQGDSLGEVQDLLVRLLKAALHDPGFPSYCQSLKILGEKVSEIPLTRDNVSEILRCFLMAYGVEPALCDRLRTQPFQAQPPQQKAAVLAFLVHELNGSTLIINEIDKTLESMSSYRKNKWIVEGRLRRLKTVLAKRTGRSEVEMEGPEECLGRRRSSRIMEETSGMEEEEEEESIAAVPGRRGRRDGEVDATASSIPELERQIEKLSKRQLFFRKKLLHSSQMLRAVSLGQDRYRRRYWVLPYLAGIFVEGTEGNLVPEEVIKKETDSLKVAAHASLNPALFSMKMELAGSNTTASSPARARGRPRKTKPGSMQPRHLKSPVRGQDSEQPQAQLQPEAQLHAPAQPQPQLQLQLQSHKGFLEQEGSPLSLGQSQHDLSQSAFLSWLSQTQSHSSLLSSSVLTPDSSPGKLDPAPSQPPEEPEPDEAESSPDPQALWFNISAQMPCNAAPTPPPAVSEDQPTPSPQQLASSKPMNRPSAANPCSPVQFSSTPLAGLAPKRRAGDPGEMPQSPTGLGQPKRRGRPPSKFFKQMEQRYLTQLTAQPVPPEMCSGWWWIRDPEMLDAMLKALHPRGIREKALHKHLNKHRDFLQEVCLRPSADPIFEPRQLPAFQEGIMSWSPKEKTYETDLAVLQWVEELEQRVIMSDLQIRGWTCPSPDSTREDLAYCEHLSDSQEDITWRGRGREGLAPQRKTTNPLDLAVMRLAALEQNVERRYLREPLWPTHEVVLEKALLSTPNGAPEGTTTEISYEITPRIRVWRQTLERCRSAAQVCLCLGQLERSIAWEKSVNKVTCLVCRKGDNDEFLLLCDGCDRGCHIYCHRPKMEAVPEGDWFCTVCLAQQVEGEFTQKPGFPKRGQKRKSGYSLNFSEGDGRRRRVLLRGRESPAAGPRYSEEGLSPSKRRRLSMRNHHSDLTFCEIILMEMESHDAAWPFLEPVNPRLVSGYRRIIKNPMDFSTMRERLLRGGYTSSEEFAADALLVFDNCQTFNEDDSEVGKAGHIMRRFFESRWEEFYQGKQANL

Kd [1]: > 5 µM
Kd [2]: > 5 µM
Kd (CREB-binding protein): 0.047 µM
Kd [3]: > 5 µM
IC50 (MDA-MB-231 [4]): 0.085 µM
AUC [5]: 9.05 µM·h
concentration at 1 h [6]: 12.6 µg/mL
Kd (Peregrin): > 4 µM
Selectivity Index (Homo sapiens [7]): > 50
Kd [8]: > 5 µM
IC50 [10]: 0.002 µM
Ki [10]: < 0.001 µM
Kd (Protein polybromo-1): > 5 µM
Kd [11]: > 5 µM
Kd [12]: > 5 µM
Kd [13]: > 5 µM
Kd [14]: 0.0022 µM
Kd [16]: 0.0011 µM
Selectivity Index (Homo sapiens [17]): > 50
SMILES: COc1cc2c(cc1-c1c(C)noc1C)[nH]c1nc(C)nc(Nc3cc(C4CC4)nn3C)c12
Activity (Mus musculus): Non-Toxic
inhibition in vivo at 25 mg/kg (MDA-MB-231 [9]): 67.6%
inhibition in vivo at 25 mg/kg (RS4-11): 49.3%
inhibition in vivo at 50 mg/kg (MDA-MB-231 [15]): 77.3%

Source: ChEMBL document CHEMBL4145654, “Structure-Based Discovery of CF53 as a Potent and Orally Bioavailable Bromodomain and Extra-Terminal (BET) Bromodomain Inhibitor” (J Med Chem, 2018)
